Data on four molecules can be found in ChEMBL document CHEMBL1629545, “A morpholino oligomer targeting highly conserved internal ribosome entry site sequence is able to inhibit multiple species of picornavirus” (Antimicrob Agents Chemother, 2008).

The source made the active and inactive calls. The rule behind the calls is not given here.

One series concerns SK-N-MC. In words: Cytotoxicity against human SK-N-MC cell at 10 uM after 24 hrs by MTS assay. In kind it is cell-based.
In the next series the test system is Vero. Briefly: Cytotoxicity against African green monkey Vero cells at 10 uM after 24 hrs by MTS assay. The series is classed as cell-based. The note with it: chlorocebus sabaeus. (In general: Formazan colour is commonly taken as a measure of viable cells.)
Another series relates to Poliovirus 1. In words: Antiviral activity against Human poliovirus type 1 infected in Human HeLa cell assessed as inhibition of translation at 10 ug/ml by luciferase reporter gene assay. The series is classed as functional, organism-based. Put shortly: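 In-cell translation control: HeLa cells electroporated with 20 μg PV1-Luc replicon RNA were placed in medium with 10 μg/ml puromycin at 37°C in 5% CO2. Luciferase in lysates was read by luminometer at hourly time points after transfection. Two experiments were averaged.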
A general note: Reporter assays use an easily measured gene product as a stand-in for the process of interest.

Series [1] has as its system HeLa. In words: Cytotoxicity against human HeLa cells at 10 uM by MTS assay. The series is classed as cell-based. Put shortly: (§1)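 HeLa cells at ~80% confluence, uninfected, exposed to 1–100 μM PPMO or water (mock) in serum-free DMEM-F-12 (1:1) for 24 h. MTS reagent was added for 4 h and absorbance read at 492 nm. Viability was expressed as percent of water-treated cells (set to 100%), averaged over 12 wells.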

For series [2], the system named is HeLa. In words: Cytotoxicity against human HeLa cells 10 uM after 24 hrs by MTS assay. The series is classed as cell-based. Put shortly: as §1

As for `Cc1cn([C@H]2CN(P(=O)(OC[C@@H]3CN(P(=O)(OC[C@@H]4CN(P(=O)(OC[C@@H]5CN(P(=O)(OC[C@@H]6CN(P(=O)(OC[C@@H]7CN(P(=O)(OC[C@@H]8CN(P(=O)(OC[C@@H]9CN(P(=O)(OC[C@@H]%10CN(P(=O)(OC[C@@H]%11CN(P(=O)(OC[C@@H]%12CN(P(=O)(OC[C@@H]%13CN(P(=O)(OC[C@@H]%14CN(P(=O)(OC[C@@H]%15CNC[C@H](n%16cnc%17c(=O)[nH]c(N)nc%17%16)O%15)N(C)C)C[C@H](n%15cc(C)c(=O)[nH]c%15=O)O%14)N(C)C)C[C@H](n%14cc(C)c(=O)[nH]c%14=O)O%13)N(C)C)C[C@H](n%13cnc%14c(N)ncnc%14%13)O%12)N(C)C)C[C@H](n%12cnc%13c(N)ncnc%13%12)O%11)N(C)C)C[C@H](n%11ccc(N)nc%11=O)O%10)N(C)C)C[C@H](n%10cnc%11c(N)ncnc%11%10)O9)N(C)C)C[C@H](n9cc(C)c(=O)[nH]c9=O)O8)N(C)C)C[C@H](n8cnc9c(N)ncnc98)O7)N(C)C)C[C@H](n7cnc8c(=O)[nH]c(N)nc87)O6)N(C)C)C[C@H](n6cc(C)c(=O)[nH]c6=O)O5)N(C)C)C[C@H](n5cnc6c(N)ncnc65)O4)N(C)C)C[C@H](n4cc(C)c(=O)[nH]c4=O)O3)N(C)C)C[C@@H](COP(=O)(N(C)C)N3C[C@@H](COP(=O)(N(C)C)N4C[C@@H](COP(=O)(N(C)C)N5C[C@@H](COP(=O)(N(C)C)N6C[C@@H](COP(=O)(N(C)C)N7C[C@@H](COP(=O)(N(C)C)N8C[C@@H](COP(=O)(N(C)C)N9C[C@@H](COP(=O)(N(C)C)N%10CCN(C(=O)CCNC(=O)CCCCCNC(=O)[C@H](CCCNC(=N)N)NC(=O)CCCCCNC(=O)[C@H](CCCNC(=N)N)NC(=O)[C@H](CCCNC(=N)N)NC(=O)CCCCCNC(=O)[C@H](CCCNC(=N)N)NC(=O)[C@H](CCCNC(=N)N)NC(=O)CCCCCNC(=O)[C@H](CCCNC(=N)N)NC(=O)[C@H](CCCNC(=N)N)NC(=O)CCCCCNC(=O)[C@@H](N)CCCNC(=N)N)CC%10)O[C@@H](n%10cnc%11c(=O)[nH]c(N)nc%11%10)C9)O[C@@H](n9ccc(N)nc9=O)C8)O[C@@H](n8cnc9c(N)ncnc98)C7)O[C@@H](n7ccc(N)nc7=O)C6)O[C@@H](n6ccc(N)nc6=O)C5)O[C@@H](n5ccc(N)nc5=O)C4)O[C@@H](n4cnc5c(N)ncnc54)C3)O2)c(=O)[nH]c1=O` (stereo not given in full), the Activity result in the series with SK-N-MC is given as “Non-toxic”; in the series with Vero, “Non-toxic”; in the series with HeLa [1], “Non-toxic”; with HeLa [2] it was “Toxic”. Further, in the series on Poliovirus 1, the result was inactive.
Consider `Cc1cn([C@H]2CN(P(=O)(OC[C@@H]3CN(P(=O)(OC[C@@H]4CN(P(=O)(OC[C@@H]5CN(P(=O)(OC[C@@H]6CN(P(=O)(OC[C@@H]7CN(P(=O)(OC[C@@H]8CN(P(=O)(OC[C@@H]9CN(P(=O)(OC[C@@H]%10CN(P(=O)(OC[C@@H]%11CN(P(=O)(OC[C@@H]%12CNC[C@H](n%13cnc%14c(N)ncnc%14%13)O%12)N(C)C)C[C@H](n%12cnc%13c(N)ncnc%13%12)O%11)N(C)C)C[C@H](n%11cnc%12c(N)ncnc%12%11)O%10)N(C)C)C[C@H](n%10cc(C)c(=O)[nH]c%10=O)O9)N(C)C)C[C@H](n9cc(C)c(=O)[nH]c9=O)O8)N(C)C)C[C@H](n8cnc9c(N)ncnc98)O7)N(C)C)C[C@H](n7cnc8c(N)ncnc87)O6)N(C)C)C[C@H](n6cnc7c(=O)[nH]c(N)nc76)O5)N(C)C)C[C@H](n5ccc(N)nc5=O)O4)N(C)C)C[C@H](n4ccc(N)nc4=O)O3)N(C)C)C[C@@H](COP(=O)(N(C)C)N3C[C@@H](COP(=O)(N(C)C)N4C[C@@H](COP(=O)(N(C)C)N5C[C@@H](COP(=O)(N(C)C)N6C[C@@H](COP(=O)(N(C)C)N7C[C@@H](COP(=O)(N(C)C)N8C[C@@H](COP(=O)(N(C)C)N9C[C@@H](COP(=O)(N(C)C)N%10C[C@@H](COP(=O)(N(C)C)N%11CCN(C(=O)CCNC(=O)CCCCCNC(=O)[C@H](CCCNC(=N)N)NC(=O)CCCCCNC(=O)[C@H](CCCNC(=N)N)NC(=O)[C@H](CCCNC(=N)N)NC(=O)CCCCCNC(=O)[C@H](CCCNC(=N)N)NC(=O)[C@H](CCCNC(=N)N)NC(=O)CCCCCNC(=O)[C@H](CCCNC(=N)N)NC(=O)[C@H](CCCNC(=N)N)NC(=O)CCCCCNC(=O)[C@@H](N)CCCNC(=N)N)CC%11)O[C@@H](n%11cc(C)c(=O)[nH]c%11=O)C%10)O[C@@H](n%10cc(C)c(=O)[nH]c%10=O)C9)O[C@@H](n9cc(C)c(=O)[nH]c9=O)C8)O[C@@H](n8cc(C)c(=O)[nH]c8=O)C7)O[C@@H](n7cc(C)c(=O)[nH]c7=O)C6)O[C@@H](n6cc(C)c(=O)[nH]c6=O)C5)O[C@@H](n5cc(C)c(=O)[nH]c5=O)C4)O[C@@H](n4ccc(N)nc4=O)C3)O2)c(=O)[nH]c1=O` (stereo not given in full), for which the Activity result in the series on SK-N-MC was “Non-toxic”; in the series on Vero, “Non-toxic”; with HeLa [1], “Non-toxic”; with HeLa [2], “Toxic”. Moreover, the result with Poliovirus 1 was inactive.
Regarding `Cc1cn([C@H]2CN(P(=O)(OC[C@@H]3CN(P(=O)(OC[C@@H]4CN(P(=O)(OC[C@@H]5CN(P(=O)(OC[C@@H]6CN(P(=O)(OC[C@@H]7CN(P(=O)(OC[C@@H]8CN(P(=O)(OC[C@@H]9CN(P(=O)(OC[C@@H]%10CN(P(=O)(OC[C@@H]%11CN(P(=O)(OC[C@@H]%12CN(P(=O)(OC[C@@H]%13CN(P(=O)(OC[C@@H]%14CN(P(=O)(OC[C@@H]%15CN(P(=O)(OC[C@@H]%16CN(P(=O)(OC[C@@H]%17CN(P(=O)(OC[C@@H]%18CN(P(=O)(OC[C@@H]%19CNC[C@H](n%20cnc%21c(=O)[nH]c(N)nc%21%20)O%19)N(C)C)C[C@H](n%19ccc(N)nc%19=O)O%18)N(C)C)C[C@H](n%18cnc%19c(N)ncnc%19%18)O%17)N(C)C)C[C@H](n%17cc(C)c(=O)[nH]c%17=O)O%16)N(C)C)C[C@H](n%16cc(C)c(=O)[nH]c%16=O)O%15)N(C)C)C[C@H](n%15cnc%16c(=O)[nH]c(N)nc%16%15)O%14)N(C)C)C[C@H](n%14ccc(N)nc%14=O)O%13)N(C)C)C[C@H](n%13cnc%14c(=O)[nH]c(N)nc%14%13)O%12)N(C)C)C[C@H](n%12ccc(N)nc%12=O)O%11)N(C)C)C[C@H](n%11cnc%12c(=O)[nH]c(N)nc%12%11)O%10)N(C)C)C[C@H](n%10cc(C)c(=O)[nH]c%10=O)O9)N(C)C)C[C@H](n9cc(C)c(=O)[nH]c9=O)O8)N(C)C)C[C@H](n8ccc(N)nc8=O)O7)N(C)C)C[C@H](n7cnc8c(N)ncnc87)O6)N(C)C)C[C@H](n6cnc7c(=O)[nH]c(N)nc76)O5)N(C)C)C[C@H](n5cnc6c(=O)[nH]c(N)nc65)O4)N(C)C)C[C@H](n4ccc(N)nc4=O)O3)N(C)C)C[C@@H](COP(=O)(N(C)C)N3C[C@@H](COP(=O)(N(C)C)N4C[C@@H](COP(=O)(N(C)C)N5CCN(C(=O)CCNC(=O)CCCCCNC(=O)[C@H](CCCNC(=N)N)NC(=O)CCCCCNC(=O)[C@H](CCCNC(=N)N)NC(=O)[C@H](CCCNC(=N)N)NC(=O)CCCCCNC(=O)[C@H](CCCNC(=N)N)NC(=O)[C@H](CCCNC(=N)N)NC(=O)CCCCCNC(=O)[C@H](CCCNC(=N)N)NC(=O)[C@H](CCCNC(=N)N)NC(=O)CCCCCNC(=O)[C@@H](N)CCCNC(=N)N)CC5)O[C@@H](n5ccc(N)nc5=O)C4)O[C@@H](n4ccc(N)nc4=O)C3)O2)c(=O)[nH]c1=O` (stereo not given in full), the Activity entry is given as “Non-toxic” in the series with SK-N-MC, “Non-toxic” in the series with Vero, “Non-toxic” in the series with HeLa [1] and “Toxic” in the series with HeLa [2]. The outcome with Poliovirus 1 was inactive.
For `Cc1cn([C@H]2CNC[C@@H](COP(=O)(N(C)C)N3C[C@@H](COP(=O)(N(C)C)N4C[C@@H](COP(=O)(N(C)C)N5C[C@@H](COP(=O)(N(C)C)N6C[C@@H](COP(=O)(N(C)C)N7C[C@@H](COP(=O)(N(C)C)N8C[C@@H](COP(=O)(N(C)C)N9C[C@@H](COP(=O)(N(C)C)N%10C[C@@H](COP(=O)(N(C)C)N%11C[C@@H](COP(=O)(N(C)C)N%12C[C@@H](COP(=O)(N(C)C)N%13C[C@@H](COP(=O)(N(C)C)N%14C[C@@H](COP(=O)(N(C)C)N%15C[C@@H](COP(=O)(N(C)C)N%16C[C@@H](COP(=O)(N(C)C)N%17C[C@@H](COP(=O)(N(C)C)N%18C[C@@H](COP(=O)(N(C)C)N%19C[C@@H](COP(=O)(N(C)C)N%20C[C@@H](COP(=O)(N(C)C)N%21C[C@@H](COP(=O)(N(C)C)N%22C[C@@H](COP(=O)(N(C)C)N%23CCN(C(=O)CCNC(=O)CCCCCNC(=O)[C@H](CCCNC(=N)N)NC(=O)CCCCCNC(=O)[C@H](CCCNC(=N)N)NC(=O)[C@H](CCCNC(=N)N)NC(=O)CCCCCNC(=O)[C@H](CCCNC(=N)N)NC(=O)[C@H](CCCNC(=N)N)NC(=O)CCCCCNC(=O)[C@H](CCCNC(=N)N)NC(=O)[C@H](CCCNC(=N)N)NC(=O)CCCCCNC(=O)[C@@H](N)CCCNC(=N)N)CC%23)O[C@@H](n%23cc(C)c(=O)[nH]c%23=O)C%22)O[C@@H](n%22cnc%23c(N)ncnc%23%22)C%21)O[C@@H](n%21ccc(N)nc%21=O)C%20)O[C@@H](n%20cnc%21c(=O)[nH]c(N)nc%21%20)C%19)O[C@@H](n%19cnc%20c(=O)[nH]c(N)nc%20%19)C%18)O[C@@H](n%18cc(C)c(=O)[nH]c%18=O)C%17)O[C@@H](n%17cnc%18c(=O)[nH]c(N)nc%18%17)C%16)O[C@@H](n%16cc(C)c(=O)[nH]c%16=O)C%15)O[C@@H](n%15cc(C)c(=O)[nH]c%15=O)C%14)O[C@@H](n%14cc(C)c(=O)[nH]c%14=O)C%13)O[C@@H](n%13cnc%14c(=O)[nH]c(N)nc%14%13)C%12)O[C@@H](n%12ccc(N)nc%12=O)C%11)O[C@@H](n%11cc(C)c(=O)[nH]c%11=O)C%10)O[C@@H](n%10ccc(N)nc%10=O)C9)O[C@@H](n9cc(C)c(=O)[nH]c9=O)C8)O[C@@H](n8cc(C)c(=O)[nH]c8=O)C7)O[C@@H](n7cnc8c(=O)[nH]c(N)nc87)C6)O[C@@H](n6cnc7c(N)ncnc76)C5)O[C@@H](n5cnc6c(N)ncnc65)C4)O[C@@H](n4ccc(N)nc4=O)C3)O2)c(=O)[nH]c1=O` (stereo not given in full), the Activity entry was “Non-toxic” with SK-N-MC, “Non-toxic” in the series with Vero, “Non-toxic” in the series on HeLa [1] and “Toxic” in the series on HeLa [2]. In addition, the outcome in the series on Poliovirus 1 was inactive.
